From ChEMBL document CHEMBL1137570, “3-substituted 7-phenyl-pyrroloquinolinones show potent cytotoxic activity in human cancer cell lines” (J Med Chem, 2007)

Assays:
OE19 = assay: Cytotoxicity against human OE19 cells after 72 hrs by MTT assay; type: functional, cell-based; settings: OE19, 72 h
Outline: (§1)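 MTT assay. Cells seeded at 7 × 10³ per well; after 24 h, exponentially growing cells were exposed to compound (final 0.005–100 µM) for 72 h. MTT was added for 4 h, then 10% SDS in 0.01 N HCl for 18 h at 37 °C. Absorbance read at 550 nm; survival given as % of untreated cells. IC50 from 6-8 replicate wells, ≥2 independent experiments.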

OE33 = assay: Cytotoxicity against human OE33 cells after 72 hrs by MTT assay; type: functional, cell-based; settings: OE33, 72 h; outline: as §1
HeLa = assay: Cytotoxicity against human HeLa cells after 72 hrs by MTT assay; type: functional, cell-based; outline: as §1
HepG2 = assay: Cytotoxicity against human HepG2 cells after 72 hrs by MTT assay; type: functional, cell-based; settings: HepG2, 72 h; outline: as §1
[1] = Cytotoxicity against human H295R cells after 72 hrs by MTT assay; type: functional, cell-based; settings: NCI-H295R; outline: as §1
OVCAR-3 = assay: Cytotoxicity against human Ovcar3 cells after 72 hrs by MTT assay; type: functional, cell-based; settings: OVCAR-3, 72 h; outline: as §1
MCF7 = assay: Cytotoxicity against human MCF7 cells after 72 hrs by MTT assay; type: functional, cell-based; settings: MCF7, 72 h; outline: as §1
ARO = assay: Cytotoxicity against human Aro cells after 72 hrs by MTT assay; type: functional, cell-based; outline: as §1
A549 [2] = assay: Cytotoxicity against human A549 cells after 72 hrs by MTT assay; type: functional, cell-based; settings: A549, 72 h
Outline: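 MTT assay. Cells seeded at 7 × 10³ per well; after 24 h, exponentially growing cells were exposed to compound (final 0.005–100 µM) for 72 h. MTT was added for 4 h, then 10% SDS in 0.01 N HCl for 18 h at 37 °C. Absorbance read at 550 nm; survival given as % of untreated cells.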

HT-29 = assay: Cytotoxicity against human HT29 cells after 72 hrs by MTT assay; type: functional, cell-based; settings: HT-29, 72 h; outline: as §1
PT-45 = assay: Cytotoxicity against human PT45 cells after 72 hrs by MTT assay; type: functional, cell-based; settings: PT-45, 72 h; outline: as §1
[3] = Cytotoxicity againat taxol-resistant human A549T12 cells after 72 hrs by MTT assay; type: functional, cell-based; settings: A549, 72 h
[4] = Cytotoxicity againat taxol-resistant human A549T24 cells after 72 hrs by MTT assay; type: functional, cell-based; settings: A549, 72 h
A549 [5] = assay: Resistance index, ratio of IC50 for A549 cells to IC50 for A549T12 cells; type: functional, Homo sapiens
A549 [6] = assay: Cell cycle arrest in human A549 cells assessed as accumulation at G1 phase at 1 uM after 24 hrs; type: functional
Outline: (§2)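 A549 cells grown 24 h in drug-free medium or with compound at 0.1 or 1 µM. Cells were trypsinized, washed twice in PBS, fixed in cold 70% ethanol (30 min, -20 °C), then washed in citrate phosphate buffer and PBS. RNase (100 µg/mL) for 30 min at 37 °C, then propidium iodide (100 µg/mL) for 30 min at room temperature. Flow cytometry at 488/525 nm, ≥15 000 events, 3-4 repeats.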

A549 [7] = assay: Cell cycle arrest in human A549 cells assessed as accumulation at G1 phase at 0.1 uM after 24 hrs; type: functional; outline: as §2
A549 [8] = assay: Cell cycle arrest in human A549 cells assessed as accumulation at S phase at 1 uM after 24 hrs; type: functional; outline: as §2
A549 [9] = assay: Cell cycle arrest in human A549 cells assessed as accumulation at S phase at 0.1 uM after 24 hrs; type: functional; outline: as §2
A549 [10] = assay: Cell cycle arrest in human A549 cells assessed as accumulation at G2/M phase at 1 uM after 24 hrs; type: functional; outline: as §2
A549 [11] = assay: Cell cycle arrest in human A549 cells assessed as accumulation at sub Go phase at 1 uM after 24 hrs; type: functional
A549 [12] = assay: Cell cycle arrest in human A549 cells assessed as accumulation at sub Go phase at 0.1 uM after 24 hrs; type: functional
A549 [13] = assay: Cell cycle arrest in human A549 cells assessed as accumulation at G2/M phase at 0.1 uM after 24 hrs; type: functional; outline: as §2

Structure (SMILES) | IC50 (OE19) | IC50 (OE33) | IC50 (HeLa) | IC50 (HepG2) | IC50 [1] | IC50 (OVCAR-3) | IC50 (MCF7) | IC50 (ARO) | IC50 (A549 [2]) | IC50 (HT-29) | IC50 (PT-45) | IC50 [3] | IC50 [4] | Activity (A549 [6]) | Activity (A549 [7]) | Activity (A549 [8]) | Activity (A549 [9]) | Activity (A549 [10]) | Activity (A549 [11]) | Activity (A549 [12]) | other results
O=c1cc(-c2ccccc2)[nH]c2ccc3[nH]ccc3c12 | 1000 nM | 2000 nM |  |  |  |  |  |  |  |  |  |  |  |  |  |  |  |  |  |  | 
Cn1ccc2c3c(=O)cc(-c4ccccc4)[nH]c3ccc21 | 100 nM | 800 nM | 100 nM | 1000 nM | 90 nM | 700 nM | 400 nM | 300 nM | 300 nM | 300 nM | 100 nM | 300 nM | 200 nM | 15.6% | 66.9% | 9.2% | 8.8% | 74.9% | 0.3% | 6.4% | Ratio IC50 (A549 [5]): 1; Activity (A549 [13]): 18.2%
CC[C@]1(O)C[C@H]2CN(CCc3c([nH]c4ccccc34)[C@@](C(=O)OC)(c3cc4c(cc3OC)N(C=O)[C@H]3[C@@](O)(C(=O)OC)[C@H](OC(C)=O)[C@]5(CC)C=CCN6CC[C@]43[C@@H]65)C2)C1 [VINCRISTINE] | 50 nM | 30 nM | 5 nM | 200 nM | 90 nM | 20 nM | 20 nM | 0.3 nM | 30 nM | 10 nM | 4 nM |  |  | 46.8% |  | 7.9% |  | 45.2% | 0.5% |  | 
CC(=O)O[C@H]1C(=O)[C@@]2(C)[C@H]([C@H](OC(=O)c3ccccc3)[C@]3(O)C[C@H](OC(=O)[C@H](O)[C@@H](NC(=O)c4ccccc4)c4ccccc4)C(C)=C1C3(C)C)[C@]1(OC(C)=O)CO[C@@H]1C[C@@H]2O [PACLITAXEL] | 400 nM | 200 nM | 8 nM | 300 nM | 80 nM | 10 nM | 7 nM | 0.2 nM |  | 50 nM | 5 nM | 60 nM | 102 nM |  |  |  |  |  |  |  | 
O=c1cc(-c2ccccc2)[nH]c2ccc3c(ccn3CC3CC3)c12 | 100 nM | 20 nM | 20 nM | 20 nM | 10 nM | 10 nM | 40 nM | 30 nM | 20 nM | 60 nM | 20 nM | 20 nM | 20 nM | 16.3% | 16.5% | 8.6% | 7% | 74.6% | 0.3% | 0.4% | Ratio IC50 (A549 [5]): 1; Activity (A549 [13]): 75.7%
CCCCCn1ccc2c3c(=O)cc(-c4ccccc4)[nH]c3ccc21 | 5 nM | 20 nM | 20 nM | 30 nM | 20 nM | 20 nM | 80 nM | 70 nM | 40 nM | 200 nM | 40 nM | 50 nM | 40 nM | 15.5% | 12.4% | 8.8% | 7.2% | 75.5% | 0.4% | 1% | Ratio IC50 (A549 [5]): 0.8; Activity (A549 [13]): 79.6%
CCCCn1ccc2c3c(=O)cc(-c4ccccc4)[nH]c3ccc21 | 7 nM | 60 nM | 20 nM | 20 nM | 10 nM | 10 nM | 60 nM | 30 nM | 30 nM | 30 nM | 40 nM | 20 nM | 30 nM | 12.9% | 11.8% | 9.2% | 7.7% | 77.6% | 0.4% | 0.2% | Activity (A549 [13]): 80.4%
O=c1cc(-c2ccccc2)[nH]c2ccc3c(ccn3Cc3ccccc3)c12 | 500 nM | 100 nM | 100 nM | 700 nM | 400 nM | 500 nM | 300 nM | 300 nM | 100 nM | 400 nM | 80 nM | 100 nM | 200 nM | 14.6% | 78.9% | 9.4% | 9.7% | 75.8% | 0.5% | 1.1% | Ratio IC50 (A549 [5]): 1; Activity (A549 [13]): 10.4%
CCn1ccc2c3c(=O)cc(-c4ccccc4)[nH]c3ccc21 | 80 nM | 200 nM | 10 nM | 50 nM | 30 nM | 40 nM | 40 nM | 30 nM | 30 nM | 30 nM | 30 nM | 30 nM | 30 nM | 14.1% | 11.7% | 8.1% | 8.1% | 77.3% | 0.4% | 0.6% | Ratio IC50 (A549 [5]): 1; Activity (A549 [13]): 79.8%
CCN(CC)CCn1ccc2c3c(O)cc(-c4ccccc4)nc3ccc21 | 10000 nM | 16000 nM |  |  |  |  |  |  |  |  |  |  |  |  |  |  |  |  |  |  | 
CCCn1ccc2c3c(=O)cc(-c4ccccc4)[nH]c3ccc21 | 50 nM | 100 nM | 30 nM | 40 nM | 20 nM | 20 nM | 70 nM | 50 nM | 50 nM | 200 nM | 50 nM | 40 nM | 40 nM | 13.5% | 13.6% | 9.6% | 8.7% | 76.9% | 0.3% | 1.3% | Ratio IC50 (A549 [5]): 1.2; Activity (A549 [13]): 76.2%
